Measurements from ChEMBL document CHEMBL4808175 (J Med Chem, 2021).
pEC50, pIC50: −log10 of the molar value. Activity calls are given as the source filed them. The rule behind the calls is not given here.

Tests used:
[1] = target: T1, cGMP-specific 3',5'-cyclic phosphodiesterase (Homo sapiens, UniProt O76074); test: Inhibition of recombinant full length GST-tagged PDE5A1 (unknown origin) expressed in baculovirus infected Sf9 insect cells using TAMRA-cGMP as substrate incubated for 1.5 hrs by IMAP-FP assay
[2] = target: T1, cGMP-specific 3',5'-cyclic phosphodiesterase; test: Inhibition of recombinant 6His-tagged PDE5A1 catalytic domain (unknown origin) expressed in Escherichia coli using TAMRA-cGMP or FAM-cAMP as substrate incubated for 1.5 hrs by IMAP-FP assay
[3] = target: T2, cGMP-dependent 3',5'-cyclic phosphodiesterase (Homo sapiens, UniProt O00408); test: Inhibition of recombinant full length GST-tagged PDE2A (unknown origin) expressed in baculovirus infected Sf9 insect cells using FAM-cAMP as substrate incubated for 1.5 hrs by IMAP-FP assay
T2 sequence (O00408 whole entry): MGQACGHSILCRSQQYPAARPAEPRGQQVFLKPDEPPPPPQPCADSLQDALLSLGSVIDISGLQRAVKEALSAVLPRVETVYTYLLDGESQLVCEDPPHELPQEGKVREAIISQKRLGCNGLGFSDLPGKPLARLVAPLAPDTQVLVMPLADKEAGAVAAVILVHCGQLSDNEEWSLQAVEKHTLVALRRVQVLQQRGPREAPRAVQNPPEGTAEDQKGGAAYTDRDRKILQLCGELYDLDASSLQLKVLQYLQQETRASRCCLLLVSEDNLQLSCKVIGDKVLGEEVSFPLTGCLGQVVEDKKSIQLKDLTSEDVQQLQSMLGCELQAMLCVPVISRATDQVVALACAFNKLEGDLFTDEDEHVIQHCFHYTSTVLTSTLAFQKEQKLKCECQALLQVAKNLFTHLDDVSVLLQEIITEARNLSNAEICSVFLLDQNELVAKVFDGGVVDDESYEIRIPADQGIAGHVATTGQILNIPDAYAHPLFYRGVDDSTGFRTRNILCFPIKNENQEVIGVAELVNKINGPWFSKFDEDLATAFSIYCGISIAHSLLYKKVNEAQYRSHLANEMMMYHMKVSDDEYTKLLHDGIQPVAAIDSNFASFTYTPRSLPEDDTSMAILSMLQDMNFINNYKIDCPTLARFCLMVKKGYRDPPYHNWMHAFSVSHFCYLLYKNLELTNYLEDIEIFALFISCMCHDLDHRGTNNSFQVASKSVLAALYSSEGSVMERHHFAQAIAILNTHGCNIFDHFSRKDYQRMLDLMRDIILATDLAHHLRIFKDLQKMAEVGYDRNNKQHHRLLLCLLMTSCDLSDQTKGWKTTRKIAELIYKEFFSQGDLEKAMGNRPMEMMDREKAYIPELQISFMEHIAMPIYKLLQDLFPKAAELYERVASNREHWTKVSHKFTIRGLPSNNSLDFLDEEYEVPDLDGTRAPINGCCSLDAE
Procedure, shortened: (§1)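 PDE enzymes incubated with compound or vehicle and 50 nM TAMRA-cGMP or FAM-cAMP substrate for 1.5 h at 30 °C. Activity read by IMAP fluorescence polarization. IC50 from 10 concentrations, at least two replicates each, fitted by four-parameter logistic. Dose–response repeated at least twice; mean of at least two experiments.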

[4] = target: T2, cGMP-dependent 3',5'-cyclic phosphodiesterase; test: Inhibition of recombinant full length GST-tagged PDE2A (unknown origin) expressed in baculovirus infected Sf9 insect cells using TAMRA-cGMP as substrate incubated for 1.5 hrs by IMAP-FP assay; procedure, shortened: as §1
[5] = target: 3',5'-cyclic-AMP phosphodiesterase 4B (Homo sapiens, UniProt Q07343); test: Inhibition of recombinant full length GST-tagged PDE4B2 (unknown origin) expressed in baculovirus infected Sf9 insect cells using FAM-cAMP as substrate incubated for 1.5 hrs by IMAP-FP assay; procedure, shortened: as §1
Sequence of 3',5'-cyclic-AMP phosphodiesterase 4B (Q07343 whole entry): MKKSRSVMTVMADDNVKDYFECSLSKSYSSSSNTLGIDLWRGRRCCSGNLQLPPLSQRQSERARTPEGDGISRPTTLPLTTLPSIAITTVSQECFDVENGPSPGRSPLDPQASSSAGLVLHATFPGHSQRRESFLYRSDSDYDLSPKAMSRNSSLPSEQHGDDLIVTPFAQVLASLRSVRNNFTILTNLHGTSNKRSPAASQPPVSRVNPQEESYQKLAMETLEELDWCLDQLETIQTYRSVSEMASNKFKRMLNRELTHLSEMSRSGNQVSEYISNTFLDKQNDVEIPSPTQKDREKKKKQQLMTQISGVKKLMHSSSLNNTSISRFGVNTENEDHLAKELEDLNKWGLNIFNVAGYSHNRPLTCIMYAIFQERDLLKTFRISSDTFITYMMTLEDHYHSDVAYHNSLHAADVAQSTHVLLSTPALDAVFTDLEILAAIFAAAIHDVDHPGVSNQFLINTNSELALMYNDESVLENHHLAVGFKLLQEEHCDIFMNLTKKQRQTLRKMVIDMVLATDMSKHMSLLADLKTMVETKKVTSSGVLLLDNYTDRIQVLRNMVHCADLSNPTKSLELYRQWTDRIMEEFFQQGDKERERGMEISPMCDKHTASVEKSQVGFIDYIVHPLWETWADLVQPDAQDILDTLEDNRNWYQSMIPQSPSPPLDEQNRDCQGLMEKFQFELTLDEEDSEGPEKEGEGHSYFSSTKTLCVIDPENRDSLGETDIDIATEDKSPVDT

[6] = target: T3, Cone cGMP-specific 3',5'-cyclic phosphodiesterase subunit alpha' (Homo sapiens, UniProt P51160); test: Inhibition of recombinant full length GST-tagged PDE6C (unknown origin) expressed in baculovirus infected Sf9 insect cells using TAMRA-cGMP as substrate incubated for 1.5 hrs by IMAP-FP assay; procedure, shortened: as §1
T3 sequence (P51160 whole entry): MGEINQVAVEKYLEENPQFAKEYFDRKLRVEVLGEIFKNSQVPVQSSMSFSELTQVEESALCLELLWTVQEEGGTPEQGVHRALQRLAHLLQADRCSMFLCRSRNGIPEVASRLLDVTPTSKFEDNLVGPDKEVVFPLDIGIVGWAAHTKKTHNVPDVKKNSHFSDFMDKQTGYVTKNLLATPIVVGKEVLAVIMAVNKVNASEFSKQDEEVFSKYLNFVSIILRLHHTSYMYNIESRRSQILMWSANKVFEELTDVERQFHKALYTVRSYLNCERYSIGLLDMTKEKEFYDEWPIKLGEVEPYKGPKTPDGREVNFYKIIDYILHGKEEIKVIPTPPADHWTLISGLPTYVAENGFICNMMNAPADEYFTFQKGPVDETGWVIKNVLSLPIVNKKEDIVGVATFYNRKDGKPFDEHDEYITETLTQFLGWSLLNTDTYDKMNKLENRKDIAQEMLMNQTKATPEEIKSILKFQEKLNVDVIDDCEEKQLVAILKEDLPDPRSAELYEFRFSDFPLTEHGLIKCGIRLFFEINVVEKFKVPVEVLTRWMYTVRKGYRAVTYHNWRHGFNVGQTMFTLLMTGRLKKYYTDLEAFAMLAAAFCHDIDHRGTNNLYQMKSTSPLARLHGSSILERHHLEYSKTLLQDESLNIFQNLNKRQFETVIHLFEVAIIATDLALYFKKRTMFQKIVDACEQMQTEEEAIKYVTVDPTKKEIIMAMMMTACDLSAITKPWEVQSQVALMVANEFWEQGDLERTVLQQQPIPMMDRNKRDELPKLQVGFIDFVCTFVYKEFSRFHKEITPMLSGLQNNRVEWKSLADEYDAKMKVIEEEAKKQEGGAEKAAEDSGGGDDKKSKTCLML

[7] = target: High affinity 3',5'-cyclic-AMP phosphodiesterase 7A (Homo sapiens, UniProt Q13946); test: Inhibition of recombinant GST-tagged PDE7A (122 to end residues) (unknown origin) expressed in baculovirus infected Sf9 insect cells using FAM-cAMP as substrate incubated for 1.5 hrs by IMAP-FP assay; procedure, shortened: as §1
Sequence of High affinity 3',5'-cyclic-AMP phosphodiesterase 7A (Q13946 whole entry): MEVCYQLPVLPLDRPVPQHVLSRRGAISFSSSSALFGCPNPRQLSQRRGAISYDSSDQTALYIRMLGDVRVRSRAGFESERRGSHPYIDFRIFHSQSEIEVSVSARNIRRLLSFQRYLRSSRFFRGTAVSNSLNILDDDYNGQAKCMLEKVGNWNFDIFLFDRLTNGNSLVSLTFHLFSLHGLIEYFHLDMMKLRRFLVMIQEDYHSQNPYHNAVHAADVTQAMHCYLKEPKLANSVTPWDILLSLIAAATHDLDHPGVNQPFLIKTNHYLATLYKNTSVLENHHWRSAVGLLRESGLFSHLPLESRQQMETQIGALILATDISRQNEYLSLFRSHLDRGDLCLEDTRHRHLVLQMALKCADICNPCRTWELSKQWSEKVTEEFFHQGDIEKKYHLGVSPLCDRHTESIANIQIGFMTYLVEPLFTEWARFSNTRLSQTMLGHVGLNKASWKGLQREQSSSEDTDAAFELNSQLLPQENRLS

[8] = target: High affinity cAMP-specific and IBMX-insensitive 3',5'-cyclic phosphodiesterase 8A (Homo sapiens, UniProt O60658); test: Inhibition of recombinant GST-tagged full length PDE8A1 (unknown origin) expressed in baculovirus infected Sf9 insect cells using FAM-cAMP as substrate incubated for 1.5 hrs by IMAP-FP assay; procedure, shortened: as §1
Sequence of High affinity cAMP-specific and IBMX-insensitive 3',5'-cyclic phosphodiesterase 8A (O60658 whole entry): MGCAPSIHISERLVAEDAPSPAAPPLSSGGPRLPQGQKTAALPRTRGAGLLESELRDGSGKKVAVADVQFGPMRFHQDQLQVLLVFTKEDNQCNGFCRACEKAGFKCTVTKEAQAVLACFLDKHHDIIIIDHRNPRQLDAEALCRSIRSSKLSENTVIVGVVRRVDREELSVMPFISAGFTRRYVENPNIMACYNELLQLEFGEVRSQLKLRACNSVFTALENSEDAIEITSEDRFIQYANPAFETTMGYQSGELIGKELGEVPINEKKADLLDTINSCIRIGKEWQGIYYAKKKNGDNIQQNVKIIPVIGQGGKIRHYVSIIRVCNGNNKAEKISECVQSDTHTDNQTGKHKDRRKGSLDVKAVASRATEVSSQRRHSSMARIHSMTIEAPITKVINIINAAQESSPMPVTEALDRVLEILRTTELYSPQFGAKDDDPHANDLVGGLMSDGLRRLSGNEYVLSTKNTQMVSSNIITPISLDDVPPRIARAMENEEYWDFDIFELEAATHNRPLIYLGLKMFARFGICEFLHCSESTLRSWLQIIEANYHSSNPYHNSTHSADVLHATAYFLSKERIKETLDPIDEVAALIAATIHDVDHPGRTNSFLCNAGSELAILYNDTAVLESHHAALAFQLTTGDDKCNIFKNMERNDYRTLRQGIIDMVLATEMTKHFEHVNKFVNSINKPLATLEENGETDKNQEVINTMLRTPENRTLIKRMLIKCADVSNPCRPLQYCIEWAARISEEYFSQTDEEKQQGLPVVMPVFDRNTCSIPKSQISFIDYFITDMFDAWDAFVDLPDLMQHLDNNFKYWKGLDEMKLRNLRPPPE

Homo sapiens [9] = organism: Homo sapiens; test: Selectivity ratio of IC50 for recombinant full length GST-tagged PDE6C (unknown origin) expressed in baculovirus infected Sf9 insect cells to IC50 for recombinant full length GST-tagged PDE5A1 (unknown origin) expressed in baculovirus infected Sf9 insect cells using TAMRA-cGMP as substrate incubated for 1.5 hrs by IMAP-FP assay using TAMRA-cGMP as substrate incubated for 1.5 hrs by IMAP-FP assay
Homo sapiens [10] = organism: Homo sapiens; test: Selectivity ratio of IC50 for recombinant GST-tagged full length PDE11A4 (unknown origin) expressed in baculovirus infected Sf9 insect cells to IC50 for recombinant full length GST-tagged PDE5A1 (unknown origin) expressed in baculovirus infected Sf9 insect cells using TAMRA-cGMP as substrate incubated for 1.5 hrs by IMAP-FP assay using TAMRA-cGMP as substrate incubated for 1.5 hrs by IMAP-FP assay
[11] = target: T3, Cone cGMP-specific 3',5'-cyclic phosphodiesterase subunit alpha'; test: Inhibition of recombinant full length GST-tagged PDE6C (unknown origin) expressed in baculovirus infected Sf9 insect cells at 15 uM using TAMRA-cGMP as substrate incubated for 1.5 hrs by IMAP-FP assay relative to control
Procedure, shortened: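 PDE6 activity measured at a single 15 μM compound concentration with TAMRA-cGMP substrate. Incubated 1.5 h at 30 °C and read by IMAP fluorescence polarization; percent inhibition relative to control.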

[12] = target: T1, cGMP-specific 3',5'-cyclic phosphodiesterase; test: Competitive inhibition of recombinant 6His-tagged PDE5A1 catalytic domain (unknown origin) expressed in Escherichia coli assessed as increase in apparent Km up to 40 nM using varying levels TAMRA-cGMP or FAM-cAMP as substrate; settings: dose nM <=40
[13] = target: T1, cGMP-specific 3',5'-cyclic phosphodiesterase; test: Inhibition of PDE5A in HEK293 cells stably transfected with cGMP biosensor assessed as increase in SNP-induced intracellular cGMP level measured after 90 mins by luminescence assay; type: cell-based
[14] = Protein binding in human plasma assessed as bound fraction by HPLC-MS/MS analysis; type: ADME, cell-free; settings: read-out: PPB (converted)
Procedure, shortened: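 Human plasma spiked with compound at 10 μM, 1% DMSO final. Dialyzed against PBS pH 7.4 for 4 h at 37 °C. Both compartments diluted, acetonitrile-precipitated and quantified by HPLC-MS/MS. An undialyzed spiked control served for recovery; duplicates.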

[15] = Elimination rate constant in C57BL/6N mouse at 150 mg/kg, po administered as single dose measured up to 8 hrs by LC-MS/MS analysis; type: ADME, organism-based; settings: in vivo
[16] = Tmax in C57BL/6N mouse at 150 mg/kg, po administered as single dose measured up to 8 hrs by LC-MS/MS analysis; type: ADME, organism-based; settings: in vivo
[17] = Cmax in C57BL/6N mouse at 150 mg/kg, po administered as single dose measured up to 8 hrs by LC-MS/MS analysis; type: ADME, organism-based; set-up: route oral, dose 150 mg/kg, time <=8; settings: in vivo
[18] = AUC (0 to 8 hrs) in C57BL/6N mouse at 150 mg/kg, po administered as single dose measured up to 8 hrs by LC-MS/MS analysis; type: ADME, organism-based; set-up: route oral, dose 150 mg/kg, time <=8; settings: in vivo
[19] = Observed AUC (0 to infinity) in C57BL/6N mouse at 150 mg/kg, po administered as single dose measured up to 8 hrs by LC-MS/MS analysis; type: ADME, organism-based; set-up: route oral, dose 150 mg/kg, time <=8; settings: in vivo
[20] = Observed clearance in C57BL/6N mouse at 150 mg/kg, po administered as single dose measured up to 8 hrs by LC-MS/MS analysis; type: ADME, organism-based; settings: in vivo
[21] = Toxicity in athymic nude-Foxn1nu mouse assessed as body weight loss at 50 to 150 mg/kg, po bid measured immediately relative to control; type: organism-based; settings: in vivo, dose 50-150 mg/kg
Procedure, shortened: (§2)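 Female athymic nude-Foxn1nu mice, 8–9 weeks, 18–24 g, n=4 per group. Oral gavage at 50, 100 or 150 mg/kg twice daily, or vehicle, for 28 days. Formulation ethanol/water/Maalox (7:3:90, v/v/v). Toxicity signs monitored daily. Body weight recorded daily in week 1, then twice weekly, as percent change from starting weight.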

[22] = Toxicity in athymic nude-Foxn1nu mouse at 50 to 150 mg/kg, po bid for 28 days; type: organism-based; settings: in vivo, 672 h, dose 50-150 mg/kg, time 28 day; procedure, shortened: as §2
[23] = Toxicity in athymic nude-Foxn1nu mouse assessed as effect on liver at 50 to 150 mg/kg, po bid for 28 days; type: organism-based; settings: in vivo, 672 h, dose 50-150 mg/kg, time 28 day
[24] = Toxicity in athymic nude-Foxn1nu mouse assessed as effect on spleen at 50 to 150 mg/kg, po bid for 28 days; type: organism-based; settings: in vivo, 672 h, dose 50-150 mg/kg, time 28 day
[25] = target: High affinity cGMP-specific 3',5'-cyclic phosphodiesterase 9A (Homo sapiens, UniProt O76083); test: Inhibition of recombinant GST-tagged full length PDE9A2 (unknown origin) expressed in baculovirus infected Sf9 insect cells using substrate incubated for 1.5 hrs by IMAP-FP assay
Sequence of High affinity cGMP-specific 3',5'-cyclic phosphodiesterase 9A (O76083 whole entry): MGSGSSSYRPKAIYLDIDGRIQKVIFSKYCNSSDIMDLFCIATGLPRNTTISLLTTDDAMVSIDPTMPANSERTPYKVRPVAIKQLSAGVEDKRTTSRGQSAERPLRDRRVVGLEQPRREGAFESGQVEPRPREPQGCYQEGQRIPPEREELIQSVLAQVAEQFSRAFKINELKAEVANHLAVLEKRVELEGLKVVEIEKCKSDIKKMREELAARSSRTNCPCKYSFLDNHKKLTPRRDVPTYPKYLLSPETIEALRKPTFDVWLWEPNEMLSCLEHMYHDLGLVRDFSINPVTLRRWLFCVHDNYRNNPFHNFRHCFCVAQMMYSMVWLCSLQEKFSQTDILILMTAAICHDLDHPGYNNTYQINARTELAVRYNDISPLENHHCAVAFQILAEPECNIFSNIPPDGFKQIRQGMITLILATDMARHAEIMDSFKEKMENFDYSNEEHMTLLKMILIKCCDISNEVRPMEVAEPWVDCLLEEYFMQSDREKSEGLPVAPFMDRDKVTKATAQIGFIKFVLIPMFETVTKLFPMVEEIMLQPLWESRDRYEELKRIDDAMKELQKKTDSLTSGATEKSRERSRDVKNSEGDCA

pIC50 [1]: 9.00
pIC50 [2]: < 6.00
pIC50 [3]: < 5.00
pIC50 [4]: < 5.00
pIC50 [5]: < 5.00
pIC50 [6]: < 5.00
pIC50 [7]: < 5.00
pIC50 [8]: < 5.00
inhibition [11]: 50%
inhibition [12]: Active
pEC50 [13]: 5.17
fraction unbound [14]: 0.02
k el at 8 h [15]: 8.33e-05 s⁻¹
Tmax [16]: 2 h
Cmax [17]: 4000 ng/mL
AUC(0-t) [18]: 14100 ng·h/mL
AUC(0-inf) [19]: 16200 ng·h/mL
CL/F [20]: 3.09 mL/min
pIC50 [25]: < 5.00
SMILES: COc1c(F)cc(C2CC(C(C)(C)C)=NN2c2ccc(C(=O)N3CCN(C)CC3)cc2)cc1F (stereo not given)
Ratio IC50 (Homo sapiens [9]): > 10000
Ratio IC50 (Homo sapiens [10]): > 10000
Activity [21]: < 5%
Activity [22]: Non-Toxic
Activity [23]: Non-Toxic
Activity [24]: Non-Toxic
